Results published in ChEMBL document CHEMBL3817760, “Design, synthesis and evaluation of novel indandione derivatives as multifunctional agents with cholinesterase inhibition, anti-β-amyloid aggregation, antioxidant and neuroprotection properties against Alzheimer's disease” (Bioorg Med Chem, 2016).
The source made the active and inactive calls. The rule behind the calls is not given here.

Legend:
Acetylcholinesterase = Acetylcholinesterase (Electrophorus electricus, UniProt O42275); test: Inhibition of electric eel AChE using acetylthiocholine iodide as substrate preincubated for 5 mins followed by substrate addition measured after 2 mins by Ellman's method
Cholinesterase = Cholinesterase (Equus caballus, UniProt P81908); test: Inhibition of equine serum BuChE using butyrylthiocholine iodide as substrate preincubated for 5 mins followed by substrate addition measured after 2 mins by Ellman's method
Outline: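 BuChE from equine serum (0.06 U/mL) in 0.1 M phosphate buffer pH 8.0, compounds diluted from ethanol stocks to 1-100 µM final, standing 5 min before DTNB. Started with 0.075 M butyrylthiocholine; A412 read 2 min later at 25°C. Enzyme-free blanks and inhibitor-free full-activity controls included. Triplicates; IC50 from nonlinear regression of concentration-inhibition data.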

[1] = Selectivity index, ratio of IC50 for equine serum BuChE to IC50 for electric eel AChE
Outline: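 Ratio of IC50 values from the modified Ellman assay. Equine serum BuChE (0.06 U/mL) and electric eel AChE (0.22 U/mL), each in 0.1 M phosphate pH 8.0 with DTNB and 0.075 M thiocholine substrate, A412 at 2 min, 25°C. IC50s were means of three experiments.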

[2] = target: T1, Amyloid-beta precursor protein (Homo sapiens, UniProt P05067); test: Inhibition of self-induced amyloid beta (1 to 42) (unknown origin) aggregation at 25 uM incubated for 48 hrs measured after 5 mins by thioflavin-T fluorescence assay
Outline: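 Aβ1-42 pretreated with HFIP, then diluted in 50 mM phosphate buffer pH 7.4 to 25 μM final. Incubated ± compound (25 μM) at 37°C for 48 h, then diluted in 50 mM glycine–NaOH pH 8.0 containing 5 μM thioflavin-T. Fluorescence read 5 min later (ex 450/em 485 nm). Inhibition % = (1−IFi/IFc)×100 after background subtraction; triplicate.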

[3] = target: T1, Amyloid-beta precursor protein; test: Inhibition of self-induced amyloid beta (1 to 42) (unknown origin) aggregation incubated for 48 hrs measured after 5 mins by thioflavin-T fluorescence assay
[4] = target: T1, Amyloid-beta precursor protein; test: Potency index, ratio of curcumin IC50 to compound IC50 for self-induced amyloid beta (1 to 42) (unknown origin) aggregation
[5] = Cytotoxicity against human SH-SY5Y cells assessed as cell viability at 50 uM after 48 hrs by MTT assay; format: cell-based; details: read-out: Activity
Outline: (§1)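 SH-SY5Y cells grown in DMEM with 10% FBS and 1% penicillin-streptomycin at 37°C, 5% CO2. Plated at 2000 cells/well and cultured 24 h, then exposed 48 h to compound at 1-100 μM (DMSO stock diluted in complete medium). MTT added for 4 h, formazan dissolved in DMSO, absorbance read at 570 nm (reference 630 nm). Triplicates; three independent experiments.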

[6] = Cytotoxicity against human SH-SY5Y cells assessed as cell viability at 75 uM after 48 hrs by MTT assay; format: cell-based; details: read-out: Activity; outline: as §1
[7] = Cytotoxicity against human SH-SY5Y cells assessed as cell viability at 100 uM after 48 hrs by MTT assay; format: cell-based; details: read-out: Activity; outline: as §1
SH-SY5Y [8] = test: Cytotoxicity against human SH-SY5Y cells assessed as decrease in cell viability up to 100 uM after 24 hrs by MTT assay; format: cell-based
SH-SY5Y [9] = test: Cytotoxicity against human SH-SY5Y cells assessed as decrease in cell viability after 48 hrs by MTT assay; format: cell-based; outline: as §1
SH-SY5Y [10] = test: […] in human SH-SY5Y cells at 5 to 20 uM after 24 hrs by DCFH-DA fluorescent assay; format: ADME, cell-based
[11] = target: T1, Amyloid-beta precursor protein; test: Inhibition of amyloid beta (1 to 42) (unknown origin) aggregation at 25 uM after 72 hrs by transmission electron microscopy
Outline: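 Aβ1-42 stock diluted in 20 mM phosphate buffer (pH 7.4) at 4°C, then incubated at 37°C with or without compound. Final concentrations per methods: peptide 50 μM, compound 25 μM; figure legend gives 25 μM each. Incubation time given as 48 h (methods) and 72 h (text). Samples placed on carbon-coated grids, stained with 1% uranyl acetate and imaged by TEM.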

SH-SY5Y [12] = test: Antioxidant activity in human SH-SY5Y cells assessed as inhibition of H2O2-induced ROS production after 24 hrs by DCFH-DA fluorescent assay; format: functional, cell-based
Outline: (§2)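 SH-SY5Y cells seeded at 2 × 10^4/well and exposed 24 h to H2O2 (200 μM) with or without compound at 5, 10 and 20 μM. Intracellular ROS then probed with DCFH-DA for 20 min and total DCF fluorescence read on a plate reader. Mean ± S.D of three experiments, each in triplicate; one-way ANOVA with Bonferroni test.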

SH-SY5Y [13] = test: Neuroprotective activity against H2O2-induced neurotoxicity in human SH-SY5Y cells assessed as cell viability after 24 hrs by MTT assay relative to control; format: functional, cell-based
Outline: (§3)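 SH-SY5Y cells seeded at 2 × 10^4/well and incubated 24 h. Medium then replaced with serum-free DMEM containing 200 μM H2O2 plus compound (5, 10, 20 μM) at 37°C for 24 h. Viability measured by MTT as % of untreated control, and morphology photographed under phase-contrast microscopy. Mean ± S.D of three experiments in triplicate; ANOVA with Bonferroni test.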

SH-SY5Y [14] = test: Neuroprotective activity against H2O2-induced neurotoxicity in human SH-SY5Y cells assessed as change in cell morphology at 20 uM after 24 hrs by phase contrast microscopy; format: functional, cell-based; outline: as §3
SH-SY5Y [15] = test: Neuroprotective activity against H2O2-induced cell death in human SH-SY5Y cells at 20 uM after 24 hrs by phase contrast microscopy; format: functional, cell-based; outline: as §3
SH-SY5Y [16] = test: Neuroprotective activity against amyloid beta (1 to 42)-induced neurotoxicity in human SH-SY5Y cells assessed as cell viability treated for 24 hrs measured after 48 hrs by MTT assay; format: functional, cell-based
Outline: (§4)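 Aβ1-42 treated with HFIP (1 mg/ml), sonicated, left 24 h at room temperature and lyophilized; film dissolved in DMSO. SH-SY5Y cells plated at 2 × 10^4/well and allowed to attach 24 h. Aβ (25 μM) added ± compound (5-20 μM) in fresh medium. Viability measured by MTT as % of control after 48 h (methods; text says 24 h co-treatment). Morphology imaged by phase-contrast microscopy.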

SH-SY5Y [17] = test: Neuroprotective activity against amyloid beta (1 to 42)-induced neurotoxicity in human SH-SY5Y cells assessed as change in cell morphology at 20 uM after 24 hrs by phase contrast microscopy; format: functional, cell-based; outline: as §4
[18] = Cytotoxicity against human SH-SY5Y cells assessed as cell viability at 1 uM after 48 hrs by MTT assay; format: cell-based; details: read-out: Activity; outline: as §1
[19] = Cytotoxicity against human SH-SY5Y cells assessed as cell viability at 5 uM after 48 hrs by MTT assay; format: cell-based; details: read-out: Activity; outline: as §1
[20] = Cytotoxicity against human SH-SY5Y cells assessed as cell viability at 10 uM after 48 hrs by MTT assay; format: cell-based; details: read-out: Activity; outline: as §1
[21] = Cytotoxicity against human SH-SY5Y cells assessed as cell viability at 25 uM after 48 hrs by MTT assay; format: cell-based; details: read-out: Activity; outline: as §1
[22] = target: Acetylcholinesterase (Electrophorus electricus) (UniProt O42275); test: Mixed type inhibition of electric eel AChE at 10 to 40 nM preincubated with enzyme for 15 mins followed by substrate addition by Lineweaver-Burk plot analysis
Outline: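 Electric eel AChE with the compound, preincubated at 37°C for 15 min before substrate addition. Reciprocal (Lineweaver-Burk) plots were drawn, and their slopes were plotted against inhibitor concentration in a weighted analysis. Ki was taken as the ratio of plot intercept to slope.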

SH-SY5Y [23] = test: Antioxidant activity in human SH-SY5Y cells assessed as inhibition of H2O2-induced ROS production at 10 to 20 uM after 24 hrs by DCFH-DA fluorescent assay; format: functional, cell-based; outline: as §2

Cholinesterase, sequence (P81908 whole entry): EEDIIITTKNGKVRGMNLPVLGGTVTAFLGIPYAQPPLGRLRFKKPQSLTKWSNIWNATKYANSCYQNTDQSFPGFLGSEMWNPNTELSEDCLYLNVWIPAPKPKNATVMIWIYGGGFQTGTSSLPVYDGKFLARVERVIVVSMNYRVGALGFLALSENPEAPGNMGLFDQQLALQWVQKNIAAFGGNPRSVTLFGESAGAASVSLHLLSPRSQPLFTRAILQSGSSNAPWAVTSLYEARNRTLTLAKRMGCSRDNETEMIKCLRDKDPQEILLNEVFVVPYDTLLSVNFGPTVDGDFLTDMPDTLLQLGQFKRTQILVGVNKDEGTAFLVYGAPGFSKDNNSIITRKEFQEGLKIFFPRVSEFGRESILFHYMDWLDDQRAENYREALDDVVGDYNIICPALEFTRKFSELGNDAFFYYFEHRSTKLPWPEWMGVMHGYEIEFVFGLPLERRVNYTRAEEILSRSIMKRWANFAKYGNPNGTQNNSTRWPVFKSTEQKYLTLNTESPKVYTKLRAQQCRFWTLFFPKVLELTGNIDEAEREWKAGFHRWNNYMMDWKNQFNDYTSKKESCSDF
Acetylcholinesterase, sequence (O42275 whole entry): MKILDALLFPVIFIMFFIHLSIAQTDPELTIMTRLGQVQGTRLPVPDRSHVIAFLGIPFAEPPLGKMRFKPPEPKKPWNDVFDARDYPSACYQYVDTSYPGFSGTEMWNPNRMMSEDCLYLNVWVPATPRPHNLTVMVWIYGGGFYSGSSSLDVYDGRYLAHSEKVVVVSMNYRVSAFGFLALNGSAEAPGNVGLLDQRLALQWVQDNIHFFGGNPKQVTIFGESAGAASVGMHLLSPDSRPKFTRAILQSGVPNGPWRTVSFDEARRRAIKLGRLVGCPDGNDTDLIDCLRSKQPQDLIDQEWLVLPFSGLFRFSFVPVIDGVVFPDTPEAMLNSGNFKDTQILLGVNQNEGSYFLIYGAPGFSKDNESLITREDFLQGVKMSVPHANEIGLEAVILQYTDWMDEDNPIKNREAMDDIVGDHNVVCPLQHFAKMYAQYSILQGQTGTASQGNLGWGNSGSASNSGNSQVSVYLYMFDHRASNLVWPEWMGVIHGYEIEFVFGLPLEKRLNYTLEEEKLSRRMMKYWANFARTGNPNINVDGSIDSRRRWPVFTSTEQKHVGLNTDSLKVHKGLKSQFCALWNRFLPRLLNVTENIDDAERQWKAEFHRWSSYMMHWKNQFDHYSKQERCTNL
T1 sequence (P05067 whole entry): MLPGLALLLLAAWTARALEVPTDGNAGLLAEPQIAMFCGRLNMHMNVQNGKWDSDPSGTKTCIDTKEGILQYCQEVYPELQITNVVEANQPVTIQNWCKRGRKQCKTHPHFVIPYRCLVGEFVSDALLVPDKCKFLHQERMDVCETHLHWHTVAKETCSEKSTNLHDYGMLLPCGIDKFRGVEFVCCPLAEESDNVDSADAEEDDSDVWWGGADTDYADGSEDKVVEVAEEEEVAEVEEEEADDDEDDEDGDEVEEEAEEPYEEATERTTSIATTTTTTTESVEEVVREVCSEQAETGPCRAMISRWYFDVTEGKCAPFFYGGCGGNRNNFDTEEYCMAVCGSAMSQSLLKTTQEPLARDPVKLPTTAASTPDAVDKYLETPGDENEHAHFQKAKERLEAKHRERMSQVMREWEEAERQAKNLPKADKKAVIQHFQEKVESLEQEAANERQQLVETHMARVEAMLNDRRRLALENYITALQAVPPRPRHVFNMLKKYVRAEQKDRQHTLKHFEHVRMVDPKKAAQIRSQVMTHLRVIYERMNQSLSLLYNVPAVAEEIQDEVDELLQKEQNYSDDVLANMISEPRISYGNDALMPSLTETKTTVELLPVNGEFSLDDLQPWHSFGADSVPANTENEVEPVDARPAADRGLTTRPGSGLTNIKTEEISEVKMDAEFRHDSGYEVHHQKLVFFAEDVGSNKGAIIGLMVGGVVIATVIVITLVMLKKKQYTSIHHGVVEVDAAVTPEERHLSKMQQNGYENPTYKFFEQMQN
Acetylcholinesterase (Electrophorus electricus), sequence (O42275 24-633 limits assumed): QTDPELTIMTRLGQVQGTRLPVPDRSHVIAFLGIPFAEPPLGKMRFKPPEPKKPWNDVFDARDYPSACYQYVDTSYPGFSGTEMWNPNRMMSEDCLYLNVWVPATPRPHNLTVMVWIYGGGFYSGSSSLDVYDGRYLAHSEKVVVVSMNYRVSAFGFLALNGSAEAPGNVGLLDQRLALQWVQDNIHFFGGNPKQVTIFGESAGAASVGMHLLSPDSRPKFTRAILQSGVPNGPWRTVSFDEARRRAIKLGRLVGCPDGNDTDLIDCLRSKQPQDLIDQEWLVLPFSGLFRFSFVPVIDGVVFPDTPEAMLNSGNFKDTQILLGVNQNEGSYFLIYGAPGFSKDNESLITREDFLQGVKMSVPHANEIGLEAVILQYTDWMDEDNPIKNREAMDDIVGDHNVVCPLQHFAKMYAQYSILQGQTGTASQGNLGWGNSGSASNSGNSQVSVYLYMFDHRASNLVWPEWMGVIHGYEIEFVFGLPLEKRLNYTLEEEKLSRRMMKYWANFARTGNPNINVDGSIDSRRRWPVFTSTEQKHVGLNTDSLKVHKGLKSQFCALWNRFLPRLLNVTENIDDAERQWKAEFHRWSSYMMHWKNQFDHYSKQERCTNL

Work on `O=C1C(=Cc2ccc(N3CCN(C(c4ccccc4)c4ccccc4)CC3)cc2)C(=O)c2ccccc21` yielded an IC50 (Acetylcholinesterase) of 0.061 µM, an IC50 (Cholinesterase) of 3.35 µM and a Ratio IC50 [1] of 54.9. The inhibition [2] was 80.6%, the IC50 [3] was 11.8 µM and the Ratio IC50 [4] was 1.5.

`O=C1C(=Cc2ccc(N3CCN(C(=O)c4ccco4)CC3)cc2)C(=O)c2ccccc21` gave a viability at 48 h, 50 µM [5] of 89.6%, a viability at 48 h, 75 µM [6] of 86.3% and a viability at 48 h, 100 µM [7] of 82.3%. For the same compound, the Activity (SH-SY5Y [8]) was “Non-toxic”, the Activity (SH-SY5Y [9]) was “Dose-dependent effect” and the Activity (SH-SY5Y [10]) was “Non-toxic”. The IC50 (Acetylcholinesterase) was 0.048 µM, the IC50 (Cholinesterase) was 2.61 µM and the Ratio IC50 [1] was 54.2. It also gave an inhibition [2] of 82.2%, an IC50 [3] of 9.2 µM and a Ratio IC50 [4] of 1.5. For the same compound, the inhibition [11] was “Active”, the inhibition (SH-SY5Y [12]) was “Dose-dependent effect” and the Activity (SH-SY5Y [13]) was “Dose-dependent effect”. For the same compound, the Activity (SH-SY5Y [14]) was “Active”, the Activity (SH-SY5Y [15]) was “Active” and the Activity (SH-SY5Y [16]) was “Dose-dependent effect”. For the same compound, the Activity (SH-SY5Y [17]) was “Active”, the viability at 48 h, 1 µM [18] was 98.1% and the viability at 48 h, 5 µM [19] was 96.4%. The viability at 48 h, 10 µM [20] was 95.3% and the viability at 48 h, 25 µM [21] was 93.9%.

In the case of `Cc1ccc(N2CCN(c3ccc(C=C4C(=O)c5ccccc5C4=O)cc3)CC2)cc1`, the IC50 (Acetylcholinesterase) is reported as 0.251 µM, the IC50 (Cholinesterase) is reported as 0.392 µM and the Ratio IC50 [1] is reported as 1.5. It also gave an inhibition [2] of 62.4%.

Work on `O=C1C(=Cc2ccc(N3CCN(Cc4ccc5c(c4)OCO5)CC3)cc2)C(=O)c2ccccc21` yielded an IC50 (Acetylcholinesterase) of 0.131 µM, an IC50 (Cholinesterase) of 4.25 µM and a Ratio IC50 [1] of 33.8. For the same compound, the inhibition [2] was 71.8%.

`O=C1C(=Cc2ccc(N3CCN(c4ccccn4)CC3)cc2)C(=O)c2ccccc21` gave an IC50 (Acetylcholinesterase) of 0.112 µM, an IC50 (Cholinesterase) of 0.88 µM and a Ratio IC50 [1] of 7.8. For the same compound, the inhibition [2] was 70.9%.

Work on `O=C1C(=Cc2ccc(N3CCN(c4ccc(C(F)(F)F)cc4)CC3)cc2)C(=O)c2ccccc21` yielded an IC50 (Acetylcholinesterase) of 0.141 µM, an IC50 (Cholinesterase) of 2.14 µM and a Ratio IC50 [1] of 15.1. For the same compound, the inhibition [2] was 74.9%.

Compound `O=C1C(=Cc2ccc(N3CCN(c4ccc(Cl)cc4)CC3)cc2)C(=O)c2ccccc21` has an IC50 (Acetylcholinesterase) of 0.231 µM, an IC50 (Cholinesterase) of 1.11 µM and a Ratio IC50 [1] of 4.8. For the same compound, the inhibition [2] was 60.8%.

`O=C1C(=Cc2ccc(N3CCN(c4ccc(F)cc4)CC3)cc2)C(=O)c2ccccc21` showed an IC50 (Acetylcholinesterase) of 0.173 µM, an IC50 (Cholinesterase) of 5.13 µM and a Ratio IC50 [1] of 29.6. For the same compound, the inhibition [2] was 61.8%.

Work on `O=C1C(=Cc2ccc(N3CCN(c4ncccn4)CC3)cc2)C(=O)c2ccccc21` yielded a viability at 48 h, 50 µM [5] of 89.6%, a viability at 48 h, 75 µM [6] of 86.3% and a viability at 48 h, 100 µM [7] of 82.3%. The Activity (SH-SY5Y [8]) was “Non-toxic”, the IC50 (Acetylcholinesterase) was 0.036 µM and the IC50 (Cholinesterase) was 2.78 µM. It also gave a Ratio IC50 [1] of 77.1, an inhibition [2] of 80.9% and an IC50 [3] of 10.1 µM. For the same compound, the Ratio IC50 [4] was 1.5, the inhibition [22] was “Active” and the inhibition [11] was “Active”. The inhibition (SH-SY5Y [23]) was “Active”, the Activity (SH-SY5Y [13]) was “Dose-dependent effect” and the Activity (SH-SY5Y [14]) was “Active”. The Activity (SH-SY5Y [15]) was “Active”, the Activity (SH-SY5Y [16]) was “Dose-dependent effect” and the Activity (SH-SY5Y [17]) was “Active”. The viability at 48 h, 1 µM [18] was 98.1%, the viability at 48 h, 5 µM [19] was 96.4% and the viability at 48 h, 10 µM [20] was 95.3%. The viability at 48 h, 25 µM [21] was 93.9%.

For `O=C1C(=Cc2ccc(N3CCN(c4ccccc4)CC3)cc2)C(=O)c2ccccc21`, the IC50 (Acetylcholinesterase) was 2.44 µM, the IC50 (Cholinesterase) was 4.66 µM and the Ratio IC50 [1] was 1.9. The inhibition [2] was 57.3%.

`Cc1ccc(N2CCN(c3ccc(C=C4C(=O)c5ccccc5C4=O)cc3)CC2)c(C)c1` showed an IC50 (Acetylcholinesterase) of 0.298 µM, an IC50 (Cholinesterase) of 0.415 µM and a Ratio IC50 [1] of 1.39. For the same compound, the inhibition [2] was 69.9%.

For `O=C1C(=Cc2ccc(N3CCN(C(=O)c4ccccc4)CC3)cc2)C(=O)c2ccccc21`, the IC50 (Acetylcholinesterase) was 14.2 µM, the IC50 (Cholinesterase) was 13.4 µM and the Ratio IC50 [1] was 0.9. For the same compound, the inhibition [2] was 53.9%.
